The source made the active and inactive calls. Where a SMILES comes first, the peptide text is derived from it. [ ]: non-standard residue; d: D form. The star is where a group is joined. Ethyl(2-stearoyloxy) = CCCCCCCCCCCCCCCCCC(=O)OCC*; Ethyl(2-palmitoyloxy) = CCCCCCCCCCCCCCCC(=O)OCC*; CH2CH2OBz(4-tBu) = CC(C)(C)c1ccc(C(=O)OCC*)cc1; Ethyl(2-decanoyloxy) = CCCCCCCCCC(=O)OCC*; Ethyl(2-butanoyloxy) = CCCC(=O)OCC*; Ethyl(2-OPiv) = CC(C)(C)C(=O)OCC*; Mpa = O=C(O)CCS

Gap junction alpha-1 protein (Homo sapiens), sequence (P17302 whole entry): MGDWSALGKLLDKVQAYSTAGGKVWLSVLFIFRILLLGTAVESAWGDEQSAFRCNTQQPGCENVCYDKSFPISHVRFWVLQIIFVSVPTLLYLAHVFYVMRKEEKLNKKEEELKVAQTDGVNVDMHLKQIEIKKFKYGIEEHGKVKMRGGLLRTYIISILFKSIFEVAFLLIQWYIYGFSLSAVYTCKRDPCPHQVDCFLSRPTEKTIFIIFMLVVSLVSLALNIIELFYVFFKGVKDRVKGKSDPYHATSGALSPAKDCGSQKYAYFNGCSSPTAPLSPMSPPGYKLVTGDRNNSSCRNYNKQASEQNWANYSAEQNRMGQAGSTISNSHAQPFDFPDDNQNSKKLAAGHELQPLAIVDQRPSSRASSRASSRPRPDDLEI

Tested on in one data set: not listed separately
The experiment in a line: Stability in rat plasma assessed as half life at 150 ug/l measured up to 60 mins by HPLC analysis. Type of data set: ADME, cell-free. In a few lines:
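Peptide from a 20 mg/L water stock incubated in 25% rat serum (v/v) in PBS pH 7.4 at a final 150 μg/L, 37 °C. Samples taken at 0-60 min and quenched with MeCN plus 15% TCA, held overnight at 4 °C, then centrifuged. Remaining peptide measured by C18 RP-HPLC peak area at 210 nm relative to t=0. Run in triplicate.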
On to `CC(C)C[C@H](NC(=O)[C@H](Cc1ccccc1)NC(=O)[C@H](CS)NC(=O)[C@H](CC(=O)O)NC(=O)[C@@H](N)C(C)C)C(=O)N[C@@H](CO)C(=O)N[C@@H](CCCNC(=N)N)C(=O)N1CCC[C@H]1C(=O)N[C@H](C(=O)N[C@@H](CCC(=O)O)C(=O)N[C@@H](CCCCN)C(=O)N[C@H](C(=O)O)[C@@H](C)O)[C@@H](C)O` (H-VDCFLSRPTEKT-OH), for which the half-life (commonly the time needed for the level to fall by half in the phase considered) at 150 ug/l is 5 min.

A further data set concerns the target Gap junction alpha-1 protein (Homo sapiens) (UniProt P17302). Nature of the data set: Inhibition of Cx43 in hypoxic-acidic ion-shifted ringers solution-induced human cerebral microvascular endothelial cell model of ischaemic injury assessed as ATP release at 10 uM measured after 2 hrs by luciferin-luciferase based luminescence assay relative to control. Set-up: scale not given: the % may be the effect or the level left. The gist of the method:
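hCMVEC (passages 8-17) seeded at 2 x 10^6/well on collagen-I (1 µg/cm²) and grown 48 h to a confluent monolayer. Washed in NR, then exposed 2 h in HAIR (pH 6.6, N₂-bubbled, low Ca²⁺, K-gluconate/NMDG) containing peptide at 10 µM. Supernatant diluted 1:10 in firefly luciferase mix and read at 560 nm against an ATP standard (0-50 nM). Expressed as % of HAIR-only, mean of n=3.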
On to `CCCCCCCCCCCCCCCC(=O)OCCSC[C@H](NC(=O)[C@H](CCCCN)NC(=O)[C@H](CCC(=O)O)NC(=O)[C@@H](NC(=O)[C@@H]1CCCN1C(=O)[C@H](CCCNC(=N)N)NC(=O)[C@H](CO)NC(=O)[C@H](CC(C)C)NC(=O)[C@H](Cc1ccccc1)NC(=O)[C@H](CS)NC(=O)[C@H](CC(=O)O)NC(=O)[C@@H](N)C(C)C)[C@@H](C)O)C(=O)O` (H-VDCFLSRPTEKC(Ethyl(2-palmitoyloxy))-OH), for which the Activity came out at 131%. Still for that read-out and setting: next, `CCCCCCCCCCCCCCCCCC(=O)OCCSC[C@H](NC(=O)[C@H](CCCCN)NC(=O)[C@H](CCC(=O)O)NC(=O)[C@@H](NC(=O)[C@@H]1CCCN1C(=O)[C@H](CCCNC(=N)N)NC(=O)[C@H](CO)NC(=O)[C@H](CC(C)C)NC(=O)[C@H](Cc1ccccc1)NC(=O)[C@H](CS)NC(=O)[C@H](CC(=O)O)NC(=O)[C@@H](N)C(C)C)[C@@H](C)O)C(=O)O` (H-VDCFLSRPTEKC(Ethyl(2-stearoyloxy))-OH): 129%; `CC(C)C[C@H](NC(=O)[C@H](Cc1ccccc1)NC(=O)[C@H](CS)NC(=O)[C@H](CC(=O)O)NC(=O)[C@@H](N)C(C)C)C(=O)N[C@@H](CO)C(=O)N[C@@H](CCCNC(=N)N)C(=O)N1CCC[C@H]1C(=O)N[C@H](C(=O)N[C@@H](CCC(=O)O)C(=O)N[C@@H](CCCCN)C(=O)N[C@H](C(=O)O)[C@@H](C)O)[C@@H](C)O` (H-VDCFLSRPTEKT-OH): 53.8%; `CC(C)C[C@H](NC(=O)[C@H](Cc1ccccc1)NC(=O)[C@H](CS)NC(=O)[C@H](CC(=O)O)NC(=O)[C@@H](NC(=O)CCSCCOC(=O)c1ccc(C(C)(C)C)cc1)C(C)C)C(=O)N[C@@H](CO)C(=O)N[C@@H](CCCNC(=N)N)C(=O)N1CCC[C@H]1C(=O)N[C@H](C(=O)N[C@@H](CCC(=O)O)C(=O)N[C@@H](CCCCN)C(=O)N[C@H](C(=O)O)[C@@H](C)O)[C@@H](C)O` ([Mpa](CH2CH2OBz(4-tBu))VDCFLSRPTEKT-OH): “inactive”.

With `CC(C)C[C@H](NC(=O)[C@H](Cc1ccccc1)NC(=O)[C@H](CS)NC(=O)[C@H](CC(=O)O)NC(=O)[C@@H](NC(=O)CCSCCOC(=O)C(C)(C)C)C(C)C)C(=O)N[C@@H](CO)C(=O)N[C@@H](CCCNC(=N)N)C(=O)N1CCC[C@H]1C(=O)N[C@H](C(=O)N[C@@H](CCC(=O)O)C(=O)N[C@@H](CCCCN)C(=O)N[C@H](C(=O)O)[C@@H](C)O)[C@@H](C)O` ([Mpa](Ethyl(2-OPiv))VDCFLSRPTEKT-OH), the outcome was inactive. As to `CCCC(=O)OCCSCCC(=O)N[C@H](C(=O)N[C@@H](CC(=O)O)C(=O)N[C@@H](CS)C(=O)N[C@@H](Cc1ccccc1)C(=O)N[C@@H](CC(C)C)C(=O)N[C@@H](CO)C(=O)N[C@@H](CCCNC(=N)N)C(=O)N1CCC[C@H]1C(=O)N[C@H](C(=O)N[C@@H](CCC(=O)O)C(=O)N[C@@H](CCCCN)C(=O)N[C@H](C(=O)O)[C@@H](C)O)[C@@H](C)O)C(C)C` ([Mpa](Ethyl(2-butanoyloxy))VDCFLSRPTEKT-OH), the Activity turned out to be 28.8%. With `CCCCCCCCCC(=O)OCCSCCC(=O)N[C@H](C(=O)N[C@@H](CC(=O)O)C(=O)N[C@@H](CS)C(=O)N[C@@H](Cc1ccccc1)C(=O)N[C@@H](CC(C)C)C(=O)N[C@@H](CO)C(=O)N[C@@H](CCCNC(=N)N)C(=O)N1CCC[C@H]1C(=O)N[C@H](C(=O)N[C@@H](CCC(=O)O)C(=O)N[C@@H](CCCCN)C(=O)N[C@H](C(=O)O)[C@@H](C)O)[C@@H](C)O)C(C)C` ([Mpa](Ethyl(2-decanoyloxy))VDCFLSRPTEKT-OH), the result was inactive. For `CCCCCCCCCCCCCCCC(=O)OCCSCCC(=O)N[C@H](C(=O)N[C@@H](CC(=O)O)C(=O)N[C@@H](CS)C(=O)N[C@@H](Cc1ccccc1)C(=O)N[C@@H](CC(C)C)C(=O)N[C@@H](CO)C(=O)N[C@@H](CCCNC(=N)N)C(=O)N1CCC[C@H]1C(=O)N[C@H](C(=O)N[C@@H](CCC(=O)O)C(=O)N[C@@H](CCCCN)C(=O)N[C@H](C(=O)O)[C@@H](C)O)[C@@H](C)O)C(C)C` ([Mpa](Ethyl(2-palmitoyloxy))VDCFLSRPTEKT-OH), the outcome was inactive. `CCCCCCCCCCCCCCCCCC(=O)OCCSCCC(=O)N[C@H](C(=O)N[C@@H](CC(=O)O)C(=O)N[C@@H](CS)C(=O)N[C@@H](Cc1ccccc1)C(=O)N[C@@H](CC(C)C)C(=O)N[C@@H](CO)C(=O)N[C@@H](CCCNC(=N)N)C(=O)N1CCC[C@H]1C(=O)N[C@H](C(=O)N[C@@H](CCC(=O)O)C(=O)N[C@@H](CCCCN)C(=O)N[C@H](C(=O)O)[C@@H](C)O)[C@@H](C)O)C(C)C` ([Mpa](Ethyl(2-stearoyloxy))VDCFLSRPTEKT-OH): the result was inactive.

These data come from ChEMBL document CHEMBL4673184, “Synthesis and biological evaluation of S-lipidated lipopeptides of a connexin 43 channel inhibitory peptide” (RSC Med Chem, 2020).
